{
  "source": "PubChem BioAssay AID2052",
  "about": "(NMMLSC, 2009)",
  "note": "About 220 (0.067%) of roughly 330,000 compounds were called active.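 The calls were made as follows: active = response, share of CD8 T cells binding vesicles, and their 90th percentile fluorescence all below set limits (cut at about 80% in these data, passing the limit was not always enough); inactive = the rest, inconclusive results apart.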 The list comes from a sample in which actives are over-represented; it also holds similar structures and randomly drawn compounds.",
  "data": [
    {"test": "modulators of CD8 T cell-vesicle binding, primary screen, mouse 2C CD8+ T cells, flow cytometry (AID 2052);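 as to double positive events: binding gate set so that unloaded-vesicle control wells show 10% double positive cells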;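 as to response (vesicle binding): values below 100% mean blocked vesicle binding to the CD8+ T cells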", "conditions": "2C CD8+ T cell-vesicle binding, at 7 µM, stronger effect = lower value; double positive events: measured here: CD8+ vesicle-bound cell fraction", "summary_of_the_method": "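Benchmarks: naked versus QL9-loaded vesicles / Assay system: purified 2C TCR transgenic mouse naive CD8+ T cells / Technique: high-throughput flow cytometry with anti-B7-1 and anti-CD8 staining / Timing: Cell–vesicle co-incubation 1.5 h at 37 °C, staining 20 min on ice / Read-out: percent CD8+ FL2 mean versus row control / Probe or stimulus: QL9-loaded Drosophila micro-vesicles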", "units": {"double positive events": "%"}, "values": [
      {"smiles": "COc1ccc(C(=O)NCc2ccc(C)cc2)cc1S(=O)(=O)N1CCCC1", "double positive events": 47.1, "response (vesicle binding)": "276% (inactive)"},
      {"smiles": "Cc1cc(C(=O)N2CCN(c3ccccn3)CC2)c(C)o1", "double positive events": 21, "response (vesicle binding)": "214% (inactive)"},
      {"smiles": "CCn1c2c(c3ccc(OC)cc31)CCCC2=O", "double positive events": 43.3, "response (vesicle binding)": "241% (inactive)"},
      {"smiles": "COP1(=O)C[C@@H](O)[C@@H](O)[C@@H](COCc2ccccc2)O1", "note": "(some centres not stated)", "double positive events": 21.9, "response (vesicle binding)": "504% (inactive)"},
      {"smiles": "O=C(Nc1cccn(Cc2c(Cl)cccc2Cl)c1=O)c1ccc(Cl)cc1", "double positive events": 24.7, "response (vesicle binding)": "379% (inactive)"},
      {"smiles": "Cc1ccc(-n2nc3c(c2NC(=O)CCC2CCCCC2)CS(=O)C3)cc1", "note": "(configuration not stated)", "double positive events": 41.6, "response (vesicle binding)": "834% (inactive)"},
      {"smiles": "CCc1cccc2c3c([nH]c12)C(CC)(CC(=O)O)OCC3", "note": "(configuration not stated)", "double positive events": 14.8, "response (vesicle binding)": "487% (inactive)"},
      {"smiles": "O=C(c1ccccc1)c1ccc2nc(N3CCCCC3)c3nncn3c2c1", "double positive events": 4.3, "response (vesicle binding)": "87.7% (inactive)"},
      {"smiles": "CC(C)(C)c1cc(P(=O)(c2ccccc2)c2ccccc2)ccc1O", "double positive events": 28.1, "response (vesicle binding)": "82.3% (inactive)"},
      {"smiles": "COc1ccc(C2=Nn3c(nnc3-c3ccccc3OC)SC2)cc1OC1CCCC1", "double positive events": 2.5, "response (vesicle binding)": "196% (inactive)"},
      {"smiles": "CCCCCN(C(=O)NC(=O)Nc1cccc(C)c1C)S(C)(=O)=O", "double positive events": 28.6, "response (vesicle binding)": "413% (inactive)"},
      {"smiles": "OCC(CO)(CO)NCc1ccc(-c2ccccc2)cc1", "double positive events": 35.7, "response (vesicle binding)": "0% (inactive)"},
      {"smiles": "CC1(C)CC(=O)C=C(N2CCOCC2)C1", "double positive events": 19.8, "response (vesicle binding)": "266% (inactive)"},
      {"smiles": "COc1ccccc1C(=O)NC(CCSC)C(=O)NNC(=O)c1csc(N2CCOCC2)n1", "note": "(configuration not stated)", "double positive events": 27.1, "response (vesicle binding)": "242% (inactive)"},
      {"smiles": "Cn1nc(C(F)(F)F)c2cc(NC(=O)OCC(C)(C)C)sc21", "double positive events": 43.1, "response (vesicle binding)": "197% (inactive)"},
      {"smiles": "CCCCCCCC(=O)OC(CN1CCCCCC1)CN1CCCC1=O", "note": "(configuration not stated)", "double positive events": 16.5, "response (vesicle binding)": "372% (inactive)"},
      {"smiles": "Cc1ccc(-c2csc(NC(=O)C3=COCCO3)n2)cc1C", "double positive events": 20.8, "response (vesicle binding)": "138% (inactive)"},
      {"smiles": "Cc1nn(Cc2ccc(C(=O)N3N=C(C(F)F)CC3(O)C(F)F)cc2)c(C)c1[N+](=O)[O-]", "note": "(configuration not stated)", "double positive events": 36.3, "response (vesicle binding)": "446% (inactive)"},
      {"smiles": "Cc1ccc(C)c2[nH]c(=O)c(CCNC(=O)CC(C)C)cc12", "double positive events": 38.5, "response (vesicle binding)": "832% (inactive)"},
      {"smiles": "COc1ccc(N2CC(C(=O)N[C@@H](C)C(=O)N3CCCCC3)CC2=O)cc1", "note": "(some centres not stated)", "double positive events": 12.6, "response (vesicle binding)": "315% (inactive)"},
      {"smiles": "CSc1nnc(SCc2nc3sc(C(=O)O)c(C)c3c(=O)[nH]2)s1", "double positive events": 37.4, "response (vesicle binding)": "501% (inactive)"},
      {"smiles": "O=C(CSc1nc2ccccc2c(=O)n1-c1ccccc1F)N1CCOCC1", "double positive events": 37.3, "response (vesicle binding)": "244% (inactive)"},
      {"smiles": "Cc1cccc(C(=O)NCc2nnc(SC(C)C(=O)Nc3nnc(C)s3)n2C)c1", "note": "(configuration not stated)", "double positive events": 13.6, "response (vesicle binding)": "258% (inactive)"},
      {"smiles": "CC(C)c1ccc(N(C(=O)c2ccco2)C(C(=O)NC2CCCC2)c2cccnc2)cc1", "note": "(configuration not stated)", "double positive events": 19.1, "response (vesicle binding)": "176% (inactive)"},
      {"smiles": "CN(CCc1cnn(C)c1)Cc1cn(C)nc1-c1ccccc1F", "double positive events": 31.2, "response (vesicle binding)": "291% (inactive)"},
      {"smiles": "COC(=O)C1=CO[C@@H](O[C@@H]2O[C@H](CO)[C@@H](O)[C@H](O)[C@H]2O)C2C1C[C@H](O)[C@@H]2C", "note": "(some centres not stated)", "double positive events": 33.1, "response (vesicle binding)": "220% (inactive)"},
      {"smiles": "O=C(COC(=O)CC1CC2CCC1C2)NC(=O)NC1CCCC1", "note": "(configuration not stated)", "double positive events": 20.7, "response (vesicle binding)": "248% (inactive)"},
      {"smiles": "Cc1ccc(N2CC(C(=O)NCCS(=O)(=O)N3CCN(c4ccccc4)CC3)CC2=O)cc1", "note": "(configuration not stated)", "double positive events": 11, "response (vesicle binding)": "383% (inactive)"},
      {"smiles": "CN(C)/C=C(/C(=O)c1ccc(Cl)cc1)S(=O)(=O)c1ccccc1", "double positive events": 37.1, "response (vesicle binding)": "209% (inactive)"},
      {"smiles": "CC1=C(C(=O)OC2CCCCC2)C(c2ccccc2F)NC(=O)N1", "note": "(configuration not stated)", "double positive events": 33.6, "response (vesicle binding)": "167% (inactive)"},
      {"smiles": "CCOC(=O)N1CCN(S(=O)(=O)c2ccc3c(c2)C(C)C(=O)N3)CC1", "note": "(configuration not stated)", "double positive events": 29.9, "response (vesicle binding)": "289% (inactive)"},
      {"smiles": "CO/N=C/c1ccc(N2CCN(C(=O)c3cccc(Cl)c3)CC2)c([N+](=O)[O-])c1", "double positive events": 24.8, "response (vesicle binding)": "143% (inactive)"},
      {"smiles": "CC1CCN(c2ccc(S(=O)(=O)Nc3cc(C(=O)O)cc(C(=O)O)c3)cc2[N+](=O)[O-])CC1", "double positive events": 24.9, "response (vesicle binding)": "234% (inactive)"},
      {"smiles": "Nc1ccc(OCC(O)C[n+]2ccc(CCS(=O)(=O)[O-])cc2)cc1", "note": "(configuration not stated)", "double positive events": 20.9, "response (vesicle binding)": "319% (inactive)"},
      {"smiles": "NC(=O)Nc1ccccc1C(=O)NCCc1ccccc1", "double positive events": 0, "response (vesicle binding)": "0% (active)"},
      {"smiles": "O=C1C=C(NCCNc2c(F)c(F)c(CO)c(F)c2F)CCC1", "double positive events": 42.6, "response (vesicle binding)": "169% (inactive)"},
      {"smiles": "O=C(COC(=O)c1ccc(NS(=O)(=O)c2cccs2)cc1O)Nc1ccc(F)cc1", "double positive events": 18.7, "response (vesicle binding)": "74.7% (inactive)"},
      {"smiles": "COc1ccccc1CNC(=O)c1ccc(N(C)S(=O)(=O)c2ccc(C)cc2)cc1", "double positive events": 2, "response (vesicle binding)": "94% (inactive)"},
      {"smiles": "CC(C)N1CCC(NC(=O)Nc2ccccc2)CC1", "double positive events": 60.7, "response (vesicle binding)": "257% (inactive)"},
      {"smiles": "COCc1cc(C)n(CC(=O)NCC2CCCO2)c(=O)c1C#N", "note": "(configuration not stated)", "double positive events": 19.7, "response (vesicle binding)": "237% (inactive)"},
      {"smiles": "CN(c1ccccc1)S(=O)(=O)c1cccc(NC(=O)Cc2ccc(Cl)cc2)c1", "double positive events": 40.2, "response (vesicle binding)": "419% (inactive)"}
    ]}
  ]
}
